Results: PubChem BioAssay
Calls of active or inactive are those of the source.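 How the source made its calls, unless noted: active means fluorescence slope higher than the sample average by over 3 SD (cut at about -0.22 in these data, passing the limit was not always enough); inactive means the rest.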

Key:
[1] = inhibitors of TNFa-induced NFkB p65 translocation, primary screen, imaging, HUVEC, MLSMR starter and 10KST1 sets (AID 438;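 active means inhibition above 20% together with a positive visual image hit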;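 further: compound added about 3h40 before a 20 min TNFalpha stimulation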;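 on inhibition: signal is the nuclear over cytoplasmic p65 intensity ratio per well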); details: HUVEC TNFa-induced p65 nuclear translocation; cell count: measured here: nuclei count (cytotoxicity indicator), at 2.08 µM; inhibition: at 2 µM, stronger effect = higher value, 0% TNFa-plus-vehicle, 100% no-TNFa wells
[2] = endothelial E-selectin expression blockers – imaging, HUVEC, immunofluorescence, MLSMR starter and 10KST1 sets, primary screen (AID 487;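 active means visually confirmed hit in the image check and inhibition above 20%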;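 on inhibition: signal is fraction of cell area covered by stained E-selectin grains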;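 on nuclei count: 100% = median nuclei count of all wells on the same plate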); details: HUVEC TNFalpha-induced E-selectin immunofluorescence imaging, at 2 µM; inhibition: stronger effect = higher value; nuclei count: measured here: cell number, toxicity
[3] = Primary imaging screen for DUSP6 inhibitors that restore phospho-Erk in transfected HeLa cells, chemical complementation (AID 609;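 active means compounds giving at least 50% inhibition in the cell-based MKP-3 phosphatase rescue imaging test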;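 on inhibition: phospho-Erk level distribution per well compared with pooled transfected vehicle control wells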); details: HeLa MKP-3 transfected, phospho-Erk imaging KS statistic, at 10 µM, cells stimulated with TPA for 15 min
[4] = molecular target: Dual specificity protein phosphatase 6 (Homo sapiens) (UniProt Q16828); test: as above; details: HeLa MKP-3 transfected, phospho-Erk imaging KS statistic; at 10 µM; stronger effect = higher value; cells stimulated with TPA for 15 min
[5] = molecular target: Voltage-gated potassium channel subunit beta-2 (Rattus norvegicus) (UniProt P62483); test: inhibitors of rat Kvbeta2 reductase activity – biochemical, NADPH fluorescence, primary screen (AID 622); details: recombinant KvBeta, 4-cyanobenzaldehyde reduction, at 10 µM, stronger effect = higher value;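 further: slope of raw intensity against log time taken from 70 to 1610 s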
[6] = molecular target: Voltage-gated potassium channel subunit beta-2 (Rattus norvegicus) (UniProt P62483); test: enhancers of rat Kvbeta2 NADPH turnover – biochemical, NADPH fluorescence, primary screen (AID 623;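 active means NADPH fluorescence slope more negative than the mean of all samples by about 3 SD, 99.7% confidence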;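 further: fluorescence intensity change per second fitted from 20 to 320 s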); details: Recombinant KvBeta, NADPH fluorescence decrease slope, 10 min; at 10 µM; stronger effect = lower value
[7] = molecular target: Muscarinic acetylcholine receptor M4 (Homo sapiens) (UniProt P08173); test: M4-linked GIRK flux change, two-sided – cell-based, HEK293 M4/GIRK, thallium flux, BTC-AM, M4 allosteric agonist project, primary screen (AID 625;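 active means fluorescence slope after compound addition differing from the mean of all tested samples at 99.7% confidence, mostly higher but some lower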;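 further: thallium influx through GIRK channels coupled to M4 in HEK293 cells with BTC-AM dye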); details: at 10 µM, actives lie on both sides
How it was run: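 Material: M4/GIRK1/GIRK2 stable HEK293 cell line. Medium: pH 7.3 thallium assay buffer. Dosing: single compound concentration, 10 µM final. Schedule: 1 h dye loading, 2 min kinetic read. Measured by: kinetic fluorescence with BTC-AM dye. Read-out: post-addition slope, 15–24 s, of baseline-normalized fluorescence. Benchmarks: carbachol and DMSO controls.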

[8] = inhibitors of larval lipid processing in zebrafish, primary screen, whole organism, PED6 fluorescence, gall bladder and intestine (AID 686;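 active means a full or partial loss of lipid-probe fluorescence in the fish gall bladder, intestine or both, judged by eye; inactive means no fluorescence loss, or compound toxic to the fish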;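 further: larvae 5 to 7 days old with five fish per well; signal comes from phospholipase A2 cleavage of quenched PED6 carried via bile; overnight exposure to compound and PED6 before scoring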); details: Zebrafish larvae PED6 lipid processing, fluorescence scoring; screened at 20 µM (by protocol)
How it was run: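 System: live zebrafish larvae aged 5-7 days, whole organism; measure: graded gall bladder and intestinal fluorescence inhibition per well; incubation: overnight exposure; reagent: ingested quenched lipid PED6 at 100 nM; signal: By-eye fluorescence microscopy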

[9] = loss of swimming-algae plug formation – whole organism, Chlamydomonas reinhardtii, WT vs cilia-less mutant, absorbance, 96-well, primary screen (AID 463189;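 active means inhibition at or above 50% relative to wild type and mutant plate controls; inactive means inhibition below 50%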;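 further: 0% = wild type cc124 cells in DMSO and 100% = ciliumless bld1 mutant cells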); details: Chlamydomonas reinhardtii gravitaxis, OD600 absorbance, 2 days; at 10 µM; stronger effect = higher value
[10] = measured here: cell density z-score
[11] = measured here: nuclear c-Myc green intensity z-score
[12] = measured here: nuclear pErk red intensity z-score, stronger effect = higher value

Sequence of Voltage-gated potassium channel subunit beta-2 (Rattus norvegicus) (P62483 whole entry, looked up): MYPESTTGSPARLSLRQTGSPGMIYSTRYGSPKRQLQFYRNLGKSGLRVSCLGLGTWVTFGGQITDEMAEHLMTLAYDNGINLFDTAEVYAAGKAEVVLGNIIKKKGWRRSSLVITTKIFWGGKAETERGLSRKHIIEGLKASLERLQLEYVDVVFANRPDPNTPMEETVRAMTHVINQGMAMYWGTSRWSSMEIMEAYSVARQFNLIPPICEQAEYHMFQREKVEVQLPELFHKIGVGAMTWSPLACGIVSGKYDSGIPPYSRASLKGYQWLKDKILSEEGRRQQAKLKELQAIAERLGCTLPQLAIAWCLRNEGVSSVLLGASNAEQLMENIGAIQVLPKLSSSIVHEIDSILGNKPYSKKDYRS
Sequence of Muscarinic acetylcholine receptor M4 (Homo sapiens) (P08173 whole entry, looked up): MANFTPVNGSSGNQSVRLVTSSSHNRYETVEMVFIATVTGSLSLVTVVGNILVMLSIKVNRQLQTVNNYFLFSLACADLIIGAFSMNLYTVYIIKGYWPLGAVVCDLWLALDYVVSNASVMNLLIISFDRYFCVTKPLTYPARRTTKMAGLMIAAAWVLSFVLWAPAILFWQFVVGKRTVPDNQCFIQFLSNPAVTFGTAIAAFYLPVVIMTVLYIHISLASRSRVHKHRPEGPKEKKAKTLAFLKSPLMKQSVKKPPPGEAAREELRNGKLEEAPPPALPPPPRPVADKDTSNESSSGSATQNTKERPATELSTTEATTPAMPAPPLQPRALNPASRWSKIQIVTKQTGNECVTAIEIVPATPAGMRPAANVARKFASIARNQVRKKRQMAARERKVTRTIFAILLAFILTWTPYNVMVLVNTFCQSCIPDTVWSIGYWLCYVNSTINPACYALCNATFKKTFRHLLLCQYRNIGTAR
Sequence of Dual specificity protein phosphatase 6 (Homo sapiens) (Q16828 whole entry, looked up): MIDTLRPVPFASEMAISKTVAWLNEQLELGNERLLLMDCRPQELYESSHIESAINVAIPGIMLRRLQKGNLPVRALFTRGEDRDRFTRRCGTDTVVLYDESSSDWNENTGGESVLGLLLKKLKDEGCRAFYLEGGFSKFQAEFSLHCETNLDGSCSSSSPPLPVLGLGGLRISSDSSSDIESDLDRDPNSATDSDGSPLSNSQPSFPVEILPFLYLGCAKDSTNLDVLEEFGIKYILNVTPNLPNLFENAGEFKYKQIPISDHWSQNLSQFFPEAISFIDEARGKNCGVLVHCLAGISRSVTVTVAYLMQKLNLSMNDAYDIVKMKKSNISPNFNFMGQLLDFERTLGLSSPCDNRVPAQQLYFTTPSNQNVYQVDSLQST

SMILES	cell count [1]	inhibition [1]	inhibition [2]	nuclei count [2] [%]	z-score [3, 10]	z-score [3, 11]	z-score [3, 12]	inhibition [4]	fluorescence slope [5]	NADPH fluorescence slope [6]	fluorescence slope [7]	outcome [8]	inhibition [9]
CN(C)CCCn1c(NC(=O)C2CCCCC2)nc2ccccc21	672	9.7% (inactive)	-32.4% (inactive)	112	0.036	-0.199	-1.54	-3.95% (inactive)	-0.437 (inactive)	-3.5e-05 (inactive)	0.00538 (inactive)	inactive	-0.148% (inactive)
Cc1nc(N2CCN(C(=O)c3ccc(Cl)cc3)CC2)c(C#N)c2c1COC(C)(C)C2	522	8.1% (inactive)	7% (inactive)	95.8	-0.225	-0.286	0.404	1.98% (inactive)	-0.335 (inactive)	-2.3e-05 (inactive)	0.00518 (inactive)	inactive	129% (active)
Cc1c(O)c(CN2CCCC2)cc2c1oc(=O)c1ccccc12	602	3.3% (inactive)	92.9% (active)	77.2	0.99	0.189	-0.00827	-8.95% (inactive)	-0.44 (inactive)	-2.9e-05 (inactive)	0.00331 (inactive)	inactive	17.4% (inactive)
CCCn1nnc(NC(=O)c2cc(Br)cc(Br)c2OC)n1	391	-1.7% (inactive)	-24.1% (inactive)	127	0.877	0.738	0.427	20.2% (inactive)	-0.463 (inactive)	-0.000102 (inactive)	0.00469 (inactive)	inactive	8.4% (inactive)
Cn1c[n+](C)cc1/C=N/O	710	-2% (inactive)	-108% (inactive)	159	-0.468	0.134	-0.77	0.671% (inactive)	-0.459 (inactive)	-6.2e-05 (inactive)	0.00537 (inactive)	inactive	-4.46% (inactive)
Cn1c(N2CCN(c3ccccn3)CC2)nc2c1c(=O)n(Cc1ccccc1Cl)c(=O)n2C	738	4.2% (inactive)	-56.1% (inactive)	177	-0.827	-0.0696	1.36	13.9% (inactive)	-0.465 (inactive)	-0.000144 (inactive)	0.00667 (inactive)	inactive	5.36% (inactive)
O=C(c1coc(=O)c(Br)c1)N1CCOCC1	718	2.4% (inactive)	-137% (inactive)	181	-0.0624	0.26	0.186	-4.7% (inactive)	-0.429 (inactive)	3.1e-07 (inactive)	0.00447 (inactive)	inactive	14.2% (inactive)
O=C(Cc1ccc(Cl)cc1)Nc1cccc(-c2nnc(-c3ccco3)o2)c1	695	-4% (inactive)	32.2% (inactive)	162	0.714	1.13	-0.033	7.21% (inactive)	-0.476 (inactive)	-7.5e-05 (inactive)	0.006 (inactive)	inactive	5.58% (inactive)
CCCCCOC(=O)Cc1c(C)nc(-c2ccccc2)[nH]c1=O	373	-0.5% (inactive)	-157% (inactive)	157	1.82	-0.595	-0.463	30.7% (inactive)	-0.474 (inactive)	-7.9e-05 (inactive)	0.00469 (inactive)	inactive	32% (inactive)
COc1ccc(/C(O)=C2\C(=O)C(=O)N(Cc3ccco3)C2c2cc(OC)ccc2OC)cc1 (stereo unspecified)	613	-13.1% (inactive)	-6% (inactive)	161	0.378	-0.392	-0.39	5.42% (inactive)	-0.452 (inactive)	-1.6e-05 (inactive)	0.00573 (inactive)	inactive	-2.62% (inactive)
O=C(C1CCCCC1)N1CCCn2c1nc1ccccc12	466	-4.2% (inactive)	40.4% (inactive)	93.7	0.0435	0.0435	-0.166	-0.233% (inactive)	-0.481 (inactive)	-3.7e-05 (inactive)	0.00633 (inactive)	inactive	-20.3% (inactive)
C=CCN(C)CCCNC(=O)/C=N/O	585	-6.9% (inactive)	22.6% (inactive)	87	1.68	-0.8	-0.822	31.4% (inactive)	-0.504 (inactive)	-8.8e-05 (inactive)	0.00593 (inactive)	inactive	-9.97% (inactive)
